The record followed here is ChEMBL document CHEMBL4825702, “5-Aminonaphthalene derivatives as selective nonnucleoside nuclear receptor binding SET domain-protein 2 (NSD2) inhibitors for the treatment of multiple myeloma” (Eur J Med Chem, 2021).

As usually defined, the AUC is concentration integrated over time. Low values mean low exposure, high ones high exposure. Broadly, the IC50 is the point on the concentration scale where inhibition reaches its midpoint. In general, Tmax refers to the time from dosing to the highest level. As usually defined, the Vd is the apparent volume that relates the amount in the body to the concentration in plasma or blood. Higher therefore signals wide distribution into tissue. One may read the Cmax as the peak of the concentration-time curve.

Activity calls are given as the source filed them. The rule behind the calls is not given here.

Data set [1] is described as follows: AUC in CD-1 mouse at 2 mg/kg, iv measured up to 24 hrs by LC-MS/MS. In kind it is ADME, organism-based. Also noted: route intravenous, dose 2 mg/kg, time <=24. The conditions noted are these: in vivo. In short, it runs like this:
(§1)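 CD-1 mice given a single 2 mg/kg dose i.p. or i.v. (n = 3 per group). Blood sampled at 0, 0.083, 0.25, 0.5, 1, 2, 4, 6, 8 and 24 h and centrifuged for plasma, with internal standard added. Plasma deproteinized with methanol/acetonitrile (1:1), supernatant diluted with acetonitrile/water, and compound measured by LC/MS/MS.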

In data set [2] the test system is Pfeiffer. Briefly: Antiproliferative activity against human Pfeiffer cells assessed as reduction in cell viability incubated for 6 days by CCK8 assay. (In general: Tetrazolium assays rely on reduction of a dye to a coloured formazan, in cell work by metabolically active cells.)
A short description of data set [3]: Inhibition of MET transcriptional activity in human KMS-11 cells assessed as reduction in H3K36 methylation at 10 uM measured after 72 hrs by chip q-PCR analysis.
For data set [4], the system named is NCI-H929. Briefly: Antiproliferative activity against human NCI-H929 cells assessed as reduction in cell viability incubated for 6 days by CCK8 assay.
Data set [5] deals with KMS-11. Briefly: Antiproliferative activity against human KMS-11 cells assessed as reduction in cell viability incubated for 6 days by CCK8 assay. The conditions noted are these: dose 1-100 µM, time 6.0 day. It counts as functional, cell-based. The method in brief:
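Cells seeded in triplicate at 6000–20000 per well and left 24 h, then exposed to increasing concentrations for a further 6 days. Viability read with CCK-8 and growth IC50 derived from the dose–response.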

For data set [6], the system named is KMS-11. Description: Antiproliferative activity against human KMS-11 cells assessed as reduction in cell viability incubated for 6 days by CCK8 assay. The settings on record: KMS-11, 6 days.
Data set [7] has as its target Histone-lysine N-methyltransferase SETD2 (Homo sapiens, UniProt Q9BYW2). Description: Inhibition of SETD2 (unknown origin) using SAM as substrate preincubated for 10 mins followed by substrate addition measured after 4 hrs by AlphaLISA method.
The nature of data set [8]: Tmax in CD-1 mouse at 2 mg/kg, ip measured up to 24 hrs by LC-MS/MS. It counts as ADME, organism-based. The conditions noted are these: in vivo. In short, it runs like this: (§2)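 CD-1 mice dosed at 2 mg/kg i.p. or i.v., n = 3 per group. Blood sampled at 0, 0.083, 0.25, 0.5, 1, 2, 4, 6, 8 and 24 h and spun for plasma. Internal standard added, deproteinized with methanol/acetonitrile (1:1), supernatant diluted and analysed by LC/MS/MS.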

For data set [9], the system named is MV4-11. Description: cells. The settings on record: Homo sapiens, MV4-11, 72 h, read-out: Activity.
Data set [10] is described as follows: Volume of distribution in CD-1 mouse at 2 mg/kg, iv measured up to 24 hrs by LC-MS/MS. In kind it is ADME, organism-based. The conditions noted are these: in vivo. The method in brief:
as §2

Data set [11] has as its system RS4-11. Description: Antitumor activity against human RS4-11 cells xenografted in SCID mouse assessed as tumor growth inhibition at 25 mg/kg, ip qd administered consecutively for 21 days relative to control. The conditions noted are these: RS4-11, ip, 504 h, read-out: TGI. (In general: Xenograft models place foreign cells or tissue in a host animal.)
Data set [12] addresses Protein arginine N-methyltransferase 5 (Homo sapiens, UniProt O14744). Description: Inhibition of PRMT5 (unknown origin) using SAM as substrate preincubated for 10 mins followed by substrate addition measured after 4 hrs by AlphaLISA method.
Data set [13] can be described thus: Cmax in CD-1 mouse at 2 mg/kg, ip measured up to 24 hrs by LC-MS/MS. In kind it is ADME, organism-based. Set-up: route intraperitoneal, dose 2 mg/kg, time <=24. The settings on record: in vivo. In short, it runs like this: as §1
Data set [14] addresses Histone-arginine methyltransferase CARM1 (Homo sapiens, UniProt Q86X55). Description: Inhibition of PRMT4 (unknown origin) using SAM as substrate preincubated for 10 mins followed by substrate addition measured after 4 hrs by AlphaLISA method.
A short description of data set [15]: AUC in CD-1 mouse at 2 mg/kg, ip measured up to 24 hrs by LC-MS/MS. It counts as ADME, organism-based. Also noted: route intraperitoneal, dose 2 mg/kg, time <=24. The settings on record: in vivo. In short, it runs like this:
as §1

Data set [16] concerns the target T1, Histone-lysine N-methyltransferase NSD2 (Homo sapiens, UniProt O96028).
T1 sequence (O96028 whole entry): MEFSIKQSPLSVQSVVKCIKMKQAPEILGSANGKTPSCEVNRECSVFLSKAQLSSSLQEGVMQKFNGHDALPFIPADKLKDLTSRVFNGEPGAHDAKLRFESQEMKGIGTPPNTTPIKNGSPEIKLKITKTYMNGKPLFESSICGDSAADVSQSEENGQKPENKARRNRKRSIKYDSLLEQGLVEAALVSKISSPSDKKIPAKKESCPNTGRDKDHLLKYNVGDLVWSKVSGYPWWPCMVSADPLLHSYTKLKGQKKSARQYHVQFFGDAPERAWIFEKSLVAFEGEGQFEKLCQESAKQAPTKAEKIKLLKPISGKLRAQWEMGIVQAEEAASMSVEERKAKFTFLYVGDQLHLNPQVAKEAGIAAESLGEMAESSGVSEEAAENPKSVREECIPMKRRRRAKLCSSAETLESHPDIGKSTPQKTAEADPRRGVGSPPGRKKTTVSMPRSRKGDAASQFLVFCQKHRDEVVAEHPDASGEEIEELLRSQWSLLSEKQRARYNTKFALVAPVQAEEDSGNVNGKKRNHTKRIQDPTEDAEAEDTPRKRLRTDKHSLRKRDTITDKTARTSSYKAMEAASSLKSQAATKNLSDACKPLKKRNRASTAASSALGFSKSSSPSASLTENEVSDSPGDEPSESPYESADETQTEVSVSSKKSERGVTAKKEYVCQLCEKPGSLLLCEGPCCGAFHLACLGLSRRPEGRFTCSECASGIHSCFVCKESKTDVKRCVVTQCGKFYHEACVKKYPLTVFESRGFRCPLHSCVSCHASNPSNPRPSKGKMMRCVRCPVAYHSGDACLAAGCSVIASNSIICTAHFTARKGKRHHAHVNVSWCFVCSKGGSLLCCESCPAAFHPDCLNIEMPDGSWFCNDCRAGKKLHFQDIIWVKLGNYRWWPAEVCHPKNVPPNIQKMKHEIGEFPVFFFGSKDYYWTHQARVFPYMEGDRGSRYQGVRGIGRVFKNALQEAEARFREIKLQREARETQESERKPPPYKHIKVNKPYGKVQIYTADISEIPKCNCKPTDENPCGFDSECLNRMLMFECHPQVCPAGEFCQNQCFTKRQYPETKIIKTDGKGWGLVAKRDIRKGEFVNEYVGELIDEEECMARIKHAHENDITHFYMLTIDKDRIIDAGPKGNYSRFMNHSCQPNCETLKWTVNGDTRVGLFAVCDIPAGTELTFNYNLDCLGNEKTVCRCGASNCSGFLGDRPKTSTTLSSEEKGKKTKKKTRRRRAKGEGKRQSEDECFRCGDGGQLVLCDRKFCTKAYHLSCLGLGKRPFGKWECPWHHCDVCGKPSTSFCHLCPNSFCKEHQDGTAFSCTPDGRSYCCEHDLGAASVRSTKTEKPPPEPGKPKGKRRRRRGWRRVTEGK
Description: Inhibition of recombinant human N-terminal GST-tagged NSD2 CD (941 to 1240 residues) expressed in Escherichia coli using SAM as substrate in presence of nucleosomes by AlphaLISA method. (Alpha assays give light when donor and acceptor beads are brought close together.)

In data set [17] the test system is RS4-11. Briefly: cells. The conditions noted are these: Homo sapiens, RS4-11, 72 h, read-out: Activity.

Histone-arginine methyltransferase CARM1, sequence (Q86X55 whole entry): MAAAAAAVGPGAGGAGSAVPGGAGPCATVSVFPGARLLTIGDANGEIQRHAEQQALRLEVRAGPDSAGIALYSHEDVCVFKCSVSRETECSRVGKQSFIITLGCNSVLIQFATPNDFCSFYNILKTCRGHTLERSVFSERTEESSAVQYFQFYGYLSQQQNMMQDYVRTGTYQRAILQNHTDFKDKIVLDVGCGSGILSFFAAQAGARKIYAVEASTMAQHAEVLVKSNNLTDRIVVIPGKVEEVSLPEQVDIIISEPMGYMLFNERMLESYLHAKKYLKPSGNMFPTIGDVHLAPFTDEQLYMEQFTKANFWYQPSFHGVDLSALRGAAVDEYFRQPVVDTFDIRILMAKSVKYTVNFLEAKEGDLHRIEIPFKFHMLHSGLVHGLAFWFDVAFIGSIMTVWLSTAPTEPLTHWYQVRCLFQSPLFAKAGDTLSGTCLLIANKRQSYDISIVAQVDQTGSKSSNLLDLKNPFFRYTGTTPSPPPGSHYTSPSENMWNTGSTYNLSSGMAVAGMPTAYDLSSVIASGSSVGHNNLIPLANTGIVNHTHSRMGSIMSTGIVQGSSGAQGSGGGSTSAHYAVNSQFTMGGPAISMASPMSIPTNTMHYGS
Protein arginine N-methyltransferase 5, sequence (O14744 whole entry): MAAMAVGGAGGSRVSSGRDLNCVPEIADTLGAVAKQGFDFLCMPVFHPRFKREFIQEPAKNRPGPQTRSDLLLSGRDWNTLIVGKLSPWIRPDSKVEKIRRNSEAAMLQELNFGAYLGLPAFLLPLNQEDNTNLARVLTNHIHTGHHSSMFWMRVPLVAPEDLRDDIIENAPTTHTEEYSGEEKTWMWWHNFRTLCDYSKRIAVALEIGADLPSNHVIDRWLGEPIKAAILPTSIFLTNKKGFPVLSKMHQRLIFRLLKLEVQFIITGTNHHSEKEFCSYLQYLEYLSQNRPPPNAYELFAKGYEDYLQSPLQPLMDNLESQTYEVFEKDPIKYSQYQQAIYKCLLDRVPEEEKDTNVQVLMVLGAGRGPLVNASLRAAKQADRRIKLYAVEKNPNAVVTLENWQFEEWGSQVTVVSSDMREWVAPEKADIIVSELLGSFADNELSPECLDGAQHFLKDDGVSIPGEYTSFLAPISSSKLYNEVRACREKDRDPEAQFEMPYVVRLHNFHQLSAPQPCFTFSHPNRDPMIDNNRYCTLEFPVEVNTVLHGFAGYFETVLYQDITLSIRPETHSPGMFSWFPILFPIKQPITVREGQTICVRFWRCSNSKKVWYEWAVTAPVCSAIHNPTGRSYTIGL
Histone-lysine N-methyltransferase SETD2, sequence (Q9BYW2 whole entry): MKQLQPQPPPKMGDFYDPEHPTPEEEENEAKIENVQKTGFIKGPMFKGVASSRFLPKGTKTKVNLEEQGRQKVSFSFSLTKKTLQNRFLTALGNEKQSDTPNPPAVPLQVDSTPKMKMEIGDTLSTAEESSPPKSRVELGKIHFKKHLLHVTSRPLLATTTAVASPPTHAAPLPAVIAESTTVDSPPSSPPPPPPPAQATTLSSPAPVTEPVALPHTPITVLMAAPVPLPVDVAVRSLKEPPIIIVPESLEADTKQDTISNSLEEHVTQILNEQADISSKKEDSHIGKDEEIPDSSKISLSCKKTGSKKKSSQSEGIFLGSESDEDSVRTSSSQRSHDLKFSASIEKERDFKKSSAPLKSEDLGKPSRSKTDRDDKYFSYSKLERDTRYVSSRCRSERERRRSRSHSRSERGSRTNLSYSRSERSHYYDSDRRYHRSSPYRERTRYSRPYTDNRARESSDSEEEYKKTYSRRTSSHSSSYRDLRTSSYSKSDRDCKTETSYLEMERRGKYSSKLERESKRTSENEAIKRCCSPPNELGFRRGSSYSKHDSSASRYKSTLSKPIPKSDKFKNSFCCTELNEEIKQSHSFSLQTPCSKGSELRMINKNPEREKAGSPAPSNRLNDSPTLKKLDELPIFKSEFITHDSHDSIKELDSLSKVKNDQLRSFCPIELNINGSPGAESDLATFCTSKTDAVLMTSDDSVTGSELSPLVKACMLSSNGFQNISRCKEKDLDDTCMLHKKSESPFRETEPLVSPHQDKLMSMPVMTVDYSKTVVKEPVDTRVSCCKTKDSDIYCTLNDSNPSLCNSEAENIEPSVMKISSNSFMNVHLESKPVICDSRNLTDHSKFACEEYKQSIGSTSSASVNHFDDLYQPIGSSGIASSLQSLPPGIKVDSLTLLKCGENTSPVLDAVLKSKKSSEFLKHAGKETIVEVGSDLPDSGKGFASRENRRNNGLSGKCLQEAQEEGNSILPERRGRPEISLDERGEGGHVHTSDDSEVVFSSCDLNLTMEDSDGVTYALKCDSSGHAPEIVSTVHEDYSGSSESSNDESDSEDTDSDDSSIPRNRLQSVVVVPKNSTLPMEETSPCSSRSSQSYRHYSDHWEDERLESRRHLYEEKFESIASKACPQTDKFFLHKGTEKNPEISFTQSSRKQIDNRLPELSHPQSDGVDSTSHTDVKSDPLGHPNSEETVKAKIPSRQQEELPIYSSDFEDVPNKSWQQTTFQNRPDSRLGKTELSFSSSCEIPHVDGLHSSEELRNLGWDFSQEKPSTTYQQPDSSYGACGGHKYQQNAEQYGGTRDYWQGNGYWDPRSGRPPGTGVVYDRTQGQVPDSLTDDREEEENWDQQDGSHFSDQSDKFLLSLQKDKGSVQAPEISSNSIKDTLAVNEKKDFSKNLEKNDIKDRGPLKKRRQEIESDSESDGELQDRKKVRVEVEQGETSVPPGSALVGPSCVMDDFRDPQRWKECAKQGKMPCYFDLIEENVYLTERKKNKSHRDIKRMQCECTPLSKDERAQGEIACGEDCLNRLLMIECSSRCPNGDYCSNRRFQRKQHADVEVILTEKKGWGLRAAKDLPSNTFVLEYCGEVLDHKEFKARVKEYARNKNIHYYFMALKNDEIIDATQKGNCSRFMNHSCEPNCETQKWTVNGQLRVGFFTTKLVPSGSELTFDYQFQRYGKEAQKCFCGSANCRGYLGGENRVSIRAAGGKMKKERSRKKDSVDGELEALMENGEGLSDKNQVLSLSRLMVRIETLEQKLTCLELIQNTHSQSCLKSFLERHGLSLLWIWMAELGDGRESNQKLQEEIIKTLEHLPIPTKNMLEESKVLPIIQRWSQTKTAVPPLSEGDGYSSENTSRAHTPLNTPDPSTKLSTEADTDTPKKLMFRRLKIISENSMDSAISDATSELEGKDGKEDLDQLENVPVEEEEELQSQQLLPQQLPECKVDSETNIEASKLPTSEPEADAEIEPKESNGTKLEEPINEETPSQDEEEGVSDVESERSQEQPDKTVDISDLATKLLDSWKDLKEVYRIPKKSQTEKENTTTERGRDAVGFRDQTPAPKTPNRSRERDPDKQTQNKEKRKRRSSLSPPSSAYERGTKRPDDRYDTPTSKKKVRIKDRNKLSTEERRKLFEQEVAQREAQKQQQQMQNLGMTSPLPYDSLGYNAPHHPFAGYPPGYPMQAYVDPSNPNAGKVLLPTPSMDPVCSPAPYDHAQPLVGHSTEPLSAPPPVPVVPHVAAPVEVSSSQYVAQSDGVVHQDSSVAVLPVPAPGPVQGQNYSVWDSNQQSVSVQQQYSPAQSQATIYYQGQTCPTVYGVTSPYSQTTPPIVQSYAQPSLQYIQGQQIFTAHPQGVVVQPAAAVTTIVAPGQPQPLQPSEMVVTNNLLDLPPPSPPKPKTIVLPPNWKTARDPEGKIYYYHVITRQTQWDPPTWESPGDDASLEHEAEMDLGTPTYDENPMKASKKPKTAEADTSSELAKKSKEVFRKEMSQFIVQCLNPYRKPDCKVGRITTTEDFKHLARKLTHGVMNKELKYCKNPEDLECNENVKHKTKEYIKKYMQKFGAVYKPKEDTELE

As for `Cl.Nc1cccc2c(S(=O)(=O)NCc3ccccc3)cccc12`, the AUC at 24 h worked out at 204 ng·h/mL in data set [1] and 150 ng·h/mL in [15]. Besides, the result in [2] and in data set [4] was Active. Moreover, the inhibition result in [3] is “Active”. The Activity result in data set [5] was “Dose-Dependent Effect”. Moreover, the IC50 in data set [6] was 1880 nM; in [7], greater than 20000 nM; in [12] it was greater than 20000 nM; in data set [14], greater than 20000 nM; in [16], 2700 nM. The Tmax in data set [8] was determined as 4.98 min. For the same compound, the viability at 10 µM in data set [9] worked out at 94%. Moreover, in [10], the Vd was 3.85 L/kg. Besides, the inhibition in vivo at 25 mg/kg in data set [11] turned out to be 43.6%. Besides, the peak level in data set [13] (Cmax) was 433 ng/mL. The viability at 5 µM in data set [17] is 2.19%.
